Reference: ChEMBL document CHEMBL3414544, “PAINS in the assay: chemical mechanisms of assay interference and promiscuous enzymatic inhibition observed during a sulfhydryl-scavenging HTS” (J Med Chem, 2015)
Activity calls are given as the source filed them. Unless noted, the rule behind the calls is not given here.

Legend:
[1] = target: T1, Lupus La protein (Homo sapiens) (UniProt P05455); test: Induction of thiol reactivity with La protein (unknown origin) using […] assessed as protein reactivity by ALARM NMR in presence of 20 mM DTT
T1 sequence (whole entry): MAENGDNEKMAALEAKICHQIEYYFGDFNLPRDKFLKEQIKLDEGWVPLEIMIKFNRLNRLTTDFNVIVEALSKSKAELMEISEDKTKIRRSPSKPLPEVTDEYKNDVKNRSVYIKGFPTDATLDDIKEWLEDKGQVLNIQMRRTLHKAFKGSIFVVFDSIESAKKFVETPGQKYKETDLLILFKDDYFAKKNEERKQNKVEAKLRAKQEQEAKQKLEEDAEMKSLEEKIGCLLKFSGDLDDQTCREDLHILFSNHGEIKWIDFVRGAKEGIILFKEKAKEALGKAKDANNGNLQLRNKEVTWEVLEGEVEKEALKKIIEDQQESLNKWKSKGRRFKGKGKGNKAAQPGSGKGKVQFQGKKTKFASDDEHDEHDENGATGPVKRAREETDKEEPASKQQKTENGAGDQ
Summary of the method: (§1)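 ALARM NMR with recombinant La antigen expressed in E. coli Rosetta, 15N-labelled and 13C-labelled at Leu/Ile δ-methyl and Val γ-methyl groups; protein pre-reduced with 20 mM DTT then dialysed DTT-free under N2.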

[2] = target: T2, Histone acetyltransferase p300 (Homo sapiens, UniProt Q09472); test: Inhibition of recombinant histone acetyltransferase p300 (unknown origin) using dH3-H4 tetramer and [3H]-acetyl-CoA assessed as acetate incorporation […] by liquid scintillation counting; details: read-out: IC50
[3] = Fluorescence quenching in HTS buffer with 20 uM 7-diethylamino-3-(4'-maleimidyl-phenyl)-4-methylcoumarin assessed as fluorescence signal reduction at 10 uM after 10 mins; assay type: physicochemical
[4] = target: T2, Histone acetyltransferase p300; test: Inhibition of recombinant histone acetyltransferase p300 (unknown origin) using dH3-H4 tetramer and [3H]-acetyl-CoA assessed as acetate incorporation after 5 mins by liquid scintillation counting in presence of 1 mM DTT
[5] = target: T3, Histone acetyltransferase RTT109 (Saccharomyces cerevisiae (strain ATCC 204508 / S288c) (Baker's yeast), UniProt Q07794); test: Inhibition of Vps75-stimulated recombinant Saccharomyces cerevisiae histone acetyltransferase Rtt109 using [3H]-acetyl-CoA assessed as acetate incorporation after 30 mins by liquid scintillation counting; details: read-out: IC50
T3 sequence (Q07794 whole entry): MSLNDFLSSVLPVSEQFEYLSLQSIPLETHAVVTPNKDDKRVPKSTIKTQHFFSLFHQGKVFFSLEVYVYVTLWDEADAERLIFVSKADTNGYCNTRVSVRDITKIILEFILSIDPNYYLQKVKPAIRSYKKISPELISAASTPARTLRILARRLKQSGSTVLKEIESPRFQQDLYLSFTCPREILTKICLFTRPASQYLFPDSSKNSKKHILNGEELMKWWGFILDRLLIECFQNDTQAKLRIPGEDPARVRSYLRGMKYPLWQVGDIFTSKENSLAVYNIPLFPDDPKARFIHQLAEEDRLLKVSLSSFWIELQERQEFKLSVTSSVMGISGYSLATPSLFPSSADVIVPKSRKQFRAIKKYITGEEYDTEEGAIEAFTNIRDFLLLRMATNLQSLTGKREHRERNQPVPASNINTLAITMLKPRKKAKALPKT

[6] = Fluorescence quenching assessed as fluorescence signal reduction at 10 uM after 10 mins; assay type: physicochemical
Summary of the method: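 CPM (20 μM final) and CoA (5 μM final) reacted to completion in assay buffer (stable plateau, usually ~5 min); adduct solution added to wells preplated with compound; shaken 5 min, equilibrated 5 min at room temperature; fluorescence intensity read as percent signal reduction versus DMSO controls. Flagged as quencher at >20% signal reduction at 10 μM final compound.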

[7] = target: Histone acetyltransferase GCN5 (Saccharomyces cerevisiae S288c, UniProt Q03330); test: Inhibition of yeast histone acetyltransferase Gcn5-Ada2-Ada3 complex using tetramer and [3H]-acetyl-CoA assessed as acetate incorporation after 30 mins by liquid scintillation counting; details: read-out: IC50
[8] = target: T4, Histone acetyltransferase RTT109 (Saccharomyces cerevisiae (strain ATCC 204508 / S288c) (Baker's yeast)) (UniProt Q07794); test: Inhibition of Vps75-stimulated recombinant Saccharomyces cerevisiae histone acetyltransferase Rtt109 assessed as H3K56 acetylated product at […] after 45 mins by Slot bolt inhibiton assay
T4 sequence (whole entry): T3 sequence (Q07794 whole entry)

[9] = Fluorescence quenching in HTS buffer assessed as fluorescence signal reduction at 10 uM after 10 mins; assay type: physicochemical
[10] = Fluorescence quenching in HTS buffer with […] CoA assessed as fluorescence signal reduction at 10 uM after 10 mins; assay type: physicochemical
[11] = target: T1, Lupus La protein (Homo sapiens); test: Induction of thiol reactivity with La protein (unknown origin) using […] assessed as protein reactivity by ALARM NMR; summary of the method: as §1
[12] = Chemical stability of the compound in HTS buffer assessed as GSH adduct formation by UPLC-MS analysis; assay type: physicochemical
Summary of the method: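 Compound (typically 0.5 mM final) incubated in HTS buffer (pH 8.0) for 5, 15 or 30 min, then reduced glutathione added (2 equiv per 1 equiv compound); aliquots analysed by UPLC–MS (BEH C18 column, ELS and 254 nm traces) 5 min after GSH addition, and the same sample re-analysed 15 min later. HTS-like conditions but 5% DMSO, no detergent.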

[13] = target: Histone acetyltransferase GCN5 (Saccharomyces cerevisiae S288c) (UniProt Q03330); test: Inhibition of yeast histone acetyltransferase Gcn5-Ada2-Ada3 complex using tetramer and [3H]-acetyl-CoA assessed as acetate incorporation […] by liquid scintillation counting in presence of 1 mM DTT
[14] = target: T3, Histone acetyltransferase RTT109; test: Inhibition of Vps75-stimulated recombinant Saccharomyces cerevisiae histone acetyltransferase Rtt109 using Asf1-dH3-H4 as substrate assessed as coenzyme A production after 45 mins by CPM based HTS assay; details: read-out: IC50
Summary of the method: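 Recombinant Rtt109–Vps75 at 50 nM, with Asf1–dH3–H4 as substrate and acetyl-CoA as acetyl donor. Buffer contained freshly prepared 0.01% Triton X-100. The CoA product was detected by fluorescence of its CPM adduct. Plates had Z′ ≥0.5. IC50 came from a four-parameter variable-slope fit.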

[15] = target: T4, Histone acetyltransferase RTT109 (Saccharomyces cerevisiae (strain ATCC 204508 / S288c) (Baker's yeast)); test: Inhibition of Vps75-stimulated recombinant Saccharomyces cerevisiae histone acetyltransferase Rtt109 using [3H]-acetyl-CoA assessed as acetate incorporation […] by liquid scintillation counting in presence of 1 mM DTT
[16] = target: T4, Histone acetyltransferase RTT109 (Saccharomyces cerevisiae (strain ATCC 204508 / S288c) (Baker's yeast)); test: Inhibition of Vps75-stimulated recombinant Saccharomyces cerevisiae histone acetyltransferase Rtt109 assessed as H3K27 acetylated product at […] after 45 mins by Slot bolt inhibiton assay

Chain of Histone acetyltransferase GCN5 (Q03330 whole entry): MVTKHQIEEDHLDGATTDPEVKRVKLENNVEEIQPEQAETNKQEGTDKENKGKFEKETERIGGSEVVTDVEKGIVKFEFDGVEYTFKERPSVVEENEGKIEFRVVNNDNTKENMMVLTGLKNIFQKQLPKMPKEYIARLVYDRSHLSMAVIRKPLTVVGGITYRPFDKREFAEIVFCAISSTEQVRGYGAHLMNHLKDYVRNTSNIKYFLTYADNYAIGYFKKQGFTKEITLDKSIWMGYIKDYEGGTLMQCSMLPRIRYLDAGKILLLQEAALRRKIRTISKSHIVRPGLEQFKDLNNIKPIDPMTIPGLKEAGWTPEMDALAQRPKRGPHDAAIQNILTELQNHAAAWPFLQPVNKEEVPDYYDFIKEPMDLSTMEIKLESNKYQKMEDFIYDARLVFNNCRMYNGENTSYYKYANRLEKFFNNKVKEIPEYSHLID
Chain of Histone acetyltransferase GCN5 (Saccharomyces cerevisiae S288c) (Q03330 whole entry): as above
T2 sequence (Q09472 whole entry): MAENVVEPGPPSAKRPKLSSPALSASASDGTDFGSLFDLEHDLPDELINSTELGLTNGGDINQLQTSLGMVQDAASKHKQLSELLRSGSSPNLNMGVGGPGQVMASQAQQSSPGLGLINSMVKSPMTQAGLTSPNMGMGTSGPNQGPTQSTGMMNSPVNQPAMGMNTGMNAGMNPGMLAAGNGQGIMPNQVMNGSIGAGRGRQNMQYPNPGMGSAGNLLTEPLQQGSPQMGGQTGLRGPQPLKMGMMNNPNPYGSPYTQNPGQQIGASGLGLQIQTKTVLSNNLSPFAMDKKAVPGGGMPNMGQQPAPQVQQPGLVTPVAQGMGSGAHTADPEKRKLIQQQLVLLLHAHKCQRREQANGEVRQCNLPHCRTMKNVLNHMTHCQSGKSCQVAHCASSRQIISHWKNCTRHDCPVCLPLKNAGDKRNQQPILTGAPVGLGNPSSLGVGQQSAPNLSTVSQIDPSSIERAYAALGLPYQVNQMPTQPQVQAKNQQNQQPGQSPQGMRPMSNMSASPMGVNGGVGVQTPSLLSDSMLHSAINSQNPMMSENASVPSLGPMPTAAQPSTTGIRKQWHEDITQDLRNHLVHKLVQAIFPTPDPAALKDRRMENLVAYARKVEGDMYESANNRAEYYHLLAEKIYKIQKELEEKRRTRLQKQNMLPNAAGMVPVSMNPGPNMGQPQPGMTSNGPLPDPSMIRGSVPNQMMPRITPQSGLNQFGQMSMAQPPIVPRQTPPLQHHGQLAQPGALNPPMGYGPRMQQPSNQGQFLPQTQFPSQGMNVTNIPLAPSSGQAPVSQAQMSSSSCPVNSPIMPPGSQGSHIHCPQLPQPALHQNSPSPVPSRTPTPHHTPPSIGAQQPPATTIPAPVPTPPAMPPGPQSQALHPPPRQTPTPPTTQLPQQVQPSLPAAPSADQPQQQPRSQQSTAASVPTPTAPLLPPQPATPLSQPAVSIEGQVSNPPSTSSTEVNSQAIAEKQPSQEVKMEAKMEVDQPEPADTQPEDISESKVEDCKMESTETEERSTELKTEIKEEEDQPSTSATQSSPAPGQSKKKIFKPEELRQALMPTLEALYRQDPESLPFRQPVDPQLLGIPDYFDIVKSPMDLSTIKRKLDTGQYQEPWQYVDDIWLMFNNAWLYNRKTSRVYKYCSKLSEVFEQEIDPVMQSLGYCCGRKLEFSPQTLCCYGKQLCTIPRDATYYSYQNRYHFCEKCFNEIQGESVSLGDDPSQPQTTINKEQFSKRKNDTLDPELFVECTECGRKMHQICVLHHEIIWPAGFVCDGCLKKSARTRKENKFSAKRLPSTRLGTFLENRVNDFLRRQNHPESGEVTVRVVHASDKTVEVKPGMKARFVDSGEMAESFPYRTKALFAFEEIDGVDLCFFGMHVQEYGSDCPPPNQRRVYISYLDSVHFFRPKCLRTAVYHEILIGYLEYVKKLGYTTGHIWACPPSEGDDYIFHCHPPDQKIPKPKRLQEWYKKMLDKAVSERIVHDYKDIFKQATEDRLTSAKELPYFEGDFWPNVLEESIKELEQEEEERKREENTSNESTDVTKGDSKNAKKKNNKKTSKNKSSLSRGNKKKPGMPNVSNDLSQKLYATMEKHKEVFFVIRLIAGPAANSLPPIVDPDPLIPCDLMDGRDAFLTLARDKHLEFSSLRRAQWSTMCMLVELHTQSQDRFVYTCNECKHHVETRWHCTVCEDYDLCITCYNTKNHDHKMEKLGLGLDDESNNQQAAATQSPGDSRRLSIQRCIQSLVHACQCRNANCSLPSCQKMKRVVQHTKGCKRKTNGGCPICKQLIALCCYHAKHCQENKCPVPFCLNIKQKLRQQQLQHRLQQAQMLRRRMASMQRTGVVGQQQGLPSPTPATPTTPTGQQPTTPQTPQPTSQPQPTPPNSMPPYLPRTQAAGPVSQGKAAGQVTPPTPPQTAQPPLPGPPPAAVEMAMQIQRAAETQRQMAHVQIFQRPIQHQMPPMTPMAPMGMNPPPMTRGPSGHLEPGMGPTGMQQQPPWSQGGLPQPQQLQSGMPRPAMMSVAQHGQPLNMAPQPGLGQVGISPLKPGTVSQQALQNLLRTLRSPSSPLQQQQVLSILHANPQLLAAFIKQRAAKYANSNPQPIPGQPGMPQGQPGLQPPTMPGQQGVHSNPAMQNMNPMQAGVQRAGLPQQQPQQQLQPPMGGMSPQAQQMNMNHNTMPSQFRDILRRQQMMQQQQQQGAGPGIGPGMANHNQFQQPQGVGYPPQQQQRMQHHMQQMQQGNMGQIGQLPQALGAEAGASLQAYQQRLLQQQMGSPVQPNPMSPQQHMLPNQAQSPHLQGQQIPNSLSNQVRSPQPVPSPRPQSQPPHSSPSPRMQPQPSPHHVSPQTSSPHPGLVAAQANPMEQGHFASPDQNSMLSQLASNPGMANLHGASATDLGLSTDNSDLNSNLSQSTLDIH

Structure (SMILES) | Activity [1] | IC50 [2] [µM] | Activity [3] | Activity [4] | IC50 [5] [µM] | Activity [6] | IC50 [7] [µM] | Activity [8] | Activity [9] | Activity [10] | Activity [11] | Stability [12] | Activity [13] | IC50 [14] [µM] | Activity [15] | Activity [16]
O=C(O)c1ccc(-n2nnnc2SC2=CS(=O)(=O)c3ccccc32)cc1 | inactive | 7.5 | Not Active | Active | 15 | Not Active | 11 | Active | Not Active | Not Active | Active | Unstable | Active | 8.8 | Active | Active
O=C1CC(Sc2nnc(-c3ccccc3O)o2)C(=O)N1c1ccc(Br)cc1 (stereo not drawn) | inactive | 3.7 | Not Active | Active | 3.9 | Not Active | 27 | Active | Not Active | Not Active | Active | Unstable | Active | 15 | Active | Active
O=[N+]([O-])c1cc(Br)c2nsnc2c1Sc1ncnc2[nH]cnc12 | inactive | 2.2 | Not Active | Active | 3.9 | Not Active | 4.6 | Active | Not Active | Not Active | Active | Unstable | Active | 2.8 | Active | Active
